Here are results for 21 compounds from PubChem BioAssay AID493103 (Broad Institute, 2011).

Experiment [1] in a line: QS-driven bacterial bioluminescence blockers – strain BB721, dry powder, set 3, counter-screen for LuxS inhibitor project, dose response (AID 493103). The conditions noted are these: Vibrio harveyi BB721 quorum sensing luminescence, 9 h; at 16 µM (top of the series). In short, it runs like this:
(§1)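 Material: V. harveyi BB721 quorum-sensing strain / Input: bacterial culture diluted to starting OD600 of 0.0005 / Buffer or medium: AB medium / Times: 9 h compound exposure, 30 °C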

Experiment [2] relates to Vibrio harveyi BB721 quorum sensing luminescence, 9 h. The experiment is described as above. An outline of the steps: as §1

Each structure is given as a SMILES string. Inconclusive results are not listed. Active and inactive are the calls of the source.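 Rule for the calls: active = compounds whose fitted half-maximal concentration lies within ten times the top tested dose in every run, with signal falling; inconclusive = runs disagree, or unclear curves such as poor fits; inactive = every run inactive, including rises in signal.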

Turning to `C[C@@H]1CCCCO[C@@H](CN(C)C(=O)Nc2cccc3ccccc23)[C@H](C)CN([C@H](C)CO)C(=O)c2cc(NC(=O)CCC(F)(F)F)ccc2O1`, in experiment [1], the activity change, negative = inhibition was 2% (inactive). Same read-out and setting: with `O=S(=O)(Nc1ccccn1)c1ccccc1` the figure was 1.3% (inactive). `C=Cn1c(C(=O)O)ccc1-c1ccc(Cl)cc1`: the AC50 in experiment [2] is 16.2 µM. For `Cc1ccc(S(=O)(=O)Nc2ccc3c(c2)C(=O)N([C@H](C)CO)C[C@H](C)[C@@H](CN(C)Cc2ccc(C(F)(F)F)cc2)O3)cc1`, the activity change, negative = inhibition in experiment [1] is -2.52% (inactive). Regarding `C[C@H](CO)N1C[C@H](C)[C@@H](CN(C)C(=O)Nc2ccc(C(F)(F)F)cc2)Oc2ccc(NC(=O)Nc3ccc4c(c3)OCO4)cc2C1=O`, in experiment [1], the activity change, negative = inhibition was -10.5% (inactive). On to `C[C@@H]1CN([C@H](C)CO)C(=O)c2ccccc2-c2ccccc2CO[C@@H]1CN(C)Cc1ccc(Oc2ccccc2)cc1`, for which the AC50 in experiment [2] is 13.8 µM. Take `C[C@@H]1CN([C@H](C)CO)C(=O)c2cccc(NC(=O)Nc3ccc(C(F)(F)F)cc3)c2O[C@@H]1CN(C)C(=O)Nc1ccc(C(F)(F)F)cc1`: in experiment [1], the activity change, negative = inhibition was -11.1% (inactive).

On to `CNC[C@@H]1Oc2ccc(NC(=O)C3CCCCC3)cc2CC(=O)N([C@@H](C)CO)C[C@H]1C`, for which the activity change, negative = inhibition in experiment [1] was 1.18% (inactive). Still for that read-out and setting: as for `C[C@@H]1CN([C@@H](C)CO)C(=O)Cc2cc(NC(=O)CCN3CCOCC3)ccc2O[C@H]1CN(C)C(=O)Nc1ccc(F)cc1`, the figure is 1.22% (inactive). On to `O=C1C=C/C(=C/Br)O1`, for which the AC50 in experiment [2] is 4.47 µM. For the compound `C[C@H](CO)N1C[C@H](C)[C@@H](CN(C)Cc2ccc3c(c2)OCO3)Oc2c(NC(=O)NC3CCCCC3)cccc2C1=O`, in experiment [2], the AC50 was 8.89 µM. In the case of `C[C@@H]1CCCCO[C@@H](CN(C)Cc2ccc(C(=O)O)cc2)[C@H](C)CN([C@H](C)CO)C(=O)c2cc(NC(=O)CCCN(C)C)ccc2O1`, in experiment [1], the activity change, negative = inhibition was -5.01% (inactive).

Turning to `C[C@H]1CN([C@@H](C)CO)C(=O)c2cc(NC(=O)Nc3ccc4c(c3)OCO4)ccc2O[C@@H]1CN(C)C(=O)Nc1ccc(C(F)(F)F)cc1`, in experiment [1], the activity change, negative = inhibition is -0.179% (inactive). `O=S(=O)(Nc1cccnc1)c1ccc(Oc2ccccc2)cc1`: the AC50 in experiment [2] was 1.02 µM.

On to `C[C@@H]1CCCCO[C@@H](CN(C)Cc2ccncc2)[C@H](C)CN([C@H](C)CO)C(=O)c2cc(NC(=O)C3CCCCC3)ccc2O1`, for which the activity change, negative = inhibition in experiment [1] was -3.87% (inactive). Take `Cc1ccc(S(=O)(=O)Nc2ccc3c(c2)CC(=O)N([C@@H](C)CO)C[C@@H](C)[C@H](CN(C)C(=O)Nc2ccc(F)cc2)O3)cc1`: the activity change, negative = inhibition in experiment [1] is 3.81% (inactive). Still for that read-out and setting: with `C[C@@H]1CN([C@@H](C)CO)C(=O)Cc2cc(NC(=O)CCCN(C)C)ccc2O[C@H]1CN(C)CC1CCCCC1` the figure was 13.8% (inactive); with `C=Cn1c(C(=O)O)ccc1-c1cccs1`, -7.12% (inactive); with `C[C@@H]1CCCCO[C@@H](CN(C)C(=O)Nc2ccc(C(F)(F)F)cc2)[C@H](C)CN([C@@H](C)CO)C(=O)c2cc(NC(=O)CCC(F)(F)F)ccc2O1`, 2.01% (inactive). Consider `C[C@@H]1CN([C@@H](C)CO)C(=O)Cc2cc(NC(=O)CCN3CCOCC3)ccc2O[C@H]1CN(C)C(=O)Nc1ccc(C(F)(F)F)cc1`, for which the activity change, negative = inhibition in experiment [1] is 6.93% (inactive). The same measure, in the same setting: as for `C[C@H](CO)N1C[C@H](C)[C@H](CN(C)Cc2ccc(C(=O)O)cc2)Oc2ncc(-c3ccc(C(=O)N(C)C)cc3)cc2C1=O`, the figure is 0.806% (inactive).
